The source of these data is PMC6082709 (Nature medicine, 2018).

The structures appear in SMILES notation. Entries after “also recorded” stand apart in the source; their conditions may differ. Some results are limits rather than exact numbers.

One data set relates to THP-1 or MV4;11 cells. As to the kind of experiment: LDH release with Val-boroPro plus bortezomib. It is filed as cell-based, human. The following applies: bortezomib 100 nM with Val-boroPro 2 μM, 6 h.
Data set [1] concerns AML cell lines. As to the kind of experiment: CellTiter-Glo cell viability across the cell line panel. The format is cell-based, human. The following applies: for sensitivity of the Val-boroPro-sensitive AML cell lines to the compound: cell viability relative to DMSO; for sensitivity of the Val-boroPro-sensitive AML cell lines to the compound / reduction in cell viability: 48 h. (In ATP-based viability assays light output follows the ATP content of the culture.)

The subject of data set [2] is caspase-1 knockout OCI-AML2, MV4;11 and THP-1 cells. As to the kind of experiment: Cell viability of caspase-1 knockout cells. It is filed as cell-based, human.
The test system of data set [3] is AML cell lines. The following applies: cited from earlier work.
The subject of another data set is HEK 293T cells. As to the kind of experiment: CellTiter-Glo cell viability assay. The format is cell-based, human. The following applies: HEK293T.
The nature of data set [4]: Evaluation in wild-type C57BL/6J mice. The format is in vivo, mouse. The following applies: 20 μg i.p. An outline of the steps:
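Female C57BL/6J mice (7 weeks) received vehicle (1 mM HCl/PBS) or 20 μg either once (n=5/group, harvested at 6 h or 24 h) or once daily, 5 days/week for two weeks (10 doses, n=4, harvested 24 h after the last dose). Blood was analysed for complete blood count and blood chemistry.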

For data set [5], the system named is CARD8−/− THP-1, MV4;11 and OCI-AML2 cells. As to the kind of experiment: LDH release / GSDMD cleavage in CARD8 knockout cells. The format is cell-based, human. To be noted: 2 μM; 24 h OCI-AML2 and MV4;11, 48 h THP-1. For orientation: LDH leaks from cells whose membrane has failed.
Data set [6] has as its system primary human cancer AML-10. In words: AML-10 patient-derived xenograft. The format is in vivo, mouse. The following applies: 2 mg/kg, PDX model. For orientation: Xenograft models place foreign cells or tissue in a host animal.
The conditions of data set [7]: cited from earlier work.
The test system of another data set is G-CSF. The following applies: healthy volunteers and cancer patients; cited from earlier work.
The subject of the next data set is non-AML cell lines. In words: CellTiter-Glo cell viability across the cell line panel. The format is cell-based, human. An outline of the steps: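 Cells were dispensed at 2000 cells/well in 25 μL of medium, and compound was added by pintool. MV4;11 and RS4;11 were incubated 22 h and all other lines 46 h, at 37 °C. Plates were equilibrated to room temperature, then CellTiter-Glo was added, with 2 min orbital shaking and 10 min at room temperature. Luminescence is expressed relative to DMSO as mean ± SEM of three biological replicates.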

The test system of the next data set is primary B-ALL. As to the kind of experiment: Primary cancer cell assay. The format is cell-based, human. To be noted: 20 µM, 48 h, FACS.
For another data set, the system named is primary T-ALL samples. As to the kind of experiment: Primary cancer cell assay. It is filed as cell-based, human. The following applies: 20 µM, FACS. An outline of the steps:
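Bone marrow aspirates were strained, Ficoll-separated and ACK-lysed, then frozen; AML samples 1–4 were first passaged in NSG mice. Cells were thawed in IMDM/15% FBS with DNase1 and cultured with 2-mercaptoethanol, G-CSF, SCF, IL-3 and FLT3-ligand. One day later, 100,000 cells/well were treated in triplicate with 20 μM or DMSO for 40 h at 37 °C. Death was scored by flow cytometry (anti-human/anti-mouse CD45, PI or DAPI).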

The nature of the next data set: Tolerability in MV4. The format is in vivo, mouse. The following applies: NSG mice, 20 μg i.p., treatment day 23. The procedure, abridged:
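Disseminated MV4;11-Luc NSG model: mice were dosed i.p. with 100 μL vehicle (1 mM HCl/PBS) or 20 μg/100 μL daily, 5 days/week, and weighed daily. After 23 days of dosing, peripheral blood was taken from 3 mice per group, chosen by high, median and low BLI flux. It was analysed for complete blood counts and blood chemistry. Femur, spleen, lung and liver sections were H&E-stained.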

Another data set deals with G-CSF and Cxcl1. To be noted: mice; cited from earlier work.
Data set [8] deals with CASP1−/− MV4;11 leukemia cells. As to the kind of experiment: Disseminated CASP1−/− MV4. It is filed as in vivo, mouse. The following applies: 20 μg i.p. once daily, 5 days a week, 3 weeks. The procedure, abridged:
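NSG mice (female, 7 weeks, 200 cGy irradiated) received 1 million luciferase-expressing CASP1−/− MV4;11 cells by tail vein. On day 5 they were randomized (n=9/group) and dosed i.p. with 100 μL vehicle (1 mM HCl in PBS, pH 7.4) or 20 μg/100 μL once daily, 5 days/week. Dosing stopped after 3 weeks. Burden was tracked by bioluminescence; survival to moribund state used all 9 animals.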

A further data set deals with MV4;11 leukemia cells. As to the kind of experiment: Disseminated MV4. The format is in vivo, mouse. To be noted: 20 μg i.p. once daily, 5 days a week for 4 weeks; log-rank test. The procedure, abridged:
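Luciferase-expressing MV4;11 cells (1 million, neomycin-selected) were injected into the tail vein of 200 cGy-irradiated 7-week female NSG mice. From day 5, randomized mice (n=9/group) got 100 μL i.p. vehicle (1 mM HCl in PBS, pH 7.4) or 20 μg/100 μL once daily, 5 days/week for 4 weeks. BLI tracked burden. Survival ran from inoculation to moribund state (6/group), analysed by log-rank test.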

For the next data set, the system named is K562 cells. In words: CellTiter-Glo cell viability assay. The format is cell-based, human.
Data set [9] concerns primary human cord blood CD34+ cells. In words: CellTiter-Glo cell viability assay. It is filed as cell-based. The following applies: 6 μM, 24 h, Cell Titer Glo. The procedure, abridged: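 Human cord blood cells were thawed in IMDM/15% FBS with DNase1 (1 mg/mL). Culture medium was IMDM/10% FBS with TPO, SCF and G-CSF (each 100 ng/mL). Cells were assayed immediately after thawing at 2000 cells/well with pintool compound addition, incubated 22 h at 37 °C, and read by CellTiter-Glo luminescence after 2 min shaking and 10 min at room temperature.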

Data set [10] has as its system NLRP1−/− THP-1 and MV4;11 cells. As to the kind of experiment: LDH release / GSDMD cleavage in NLRP1 knockout cells. It is filed as cell-based, human.
Another data set deals with primary AML cells. In words: Primary cancer cell assay. It is filed as cell-based, human. To be noted: 20 µM, 48 h, FACS.
Data set [11] relates to HEK 293T cells stably expressing hCASP1 and hGSDMD transfected with CARD8. As to the kind of experiment: LDH release from transfected HEK 293T cells. It is filed as cell-based, human. To be noted: 2 μM, 24 h; CARD8 but not NLRP1 or S297A CARD8. The procedure, abridged: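 HEK 293T cells stably expressed human caspase-1 (hygromycin-selected) and gasdermin D (puromycin-selected) after lentiviral transduction. They were seeded at 0.5 × 10^6/well in DMEM/10% FBS one day before Fugene HD transfection, with total DNA brought to 2 μg with RFP vector; RFP vector alone served as mock. After 24 h, cells got DMSO or 2 μM for a further 24 h. Supernatant LDH was measured (mean ± SEM, three experiments).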

Another data set has as its system sensitive AML cell lines. As to the kind of experiment: Immunoblotting of GSDMD and PARP cleavage. The format is cell-based, human. To be noted: 24 h.

For `CC(C)C[C@H](NC(=O)[C@H](Cc1ccccc1)NC(=O)c1cnccn1)B(O)O` [bortezomib], the “effect on activation of CARD8 by Val-boroPro (LDH release)” value with THP-1 or MV4;11 cells is “blocks”.

For the molecule `CC[C@@H](C)[C@H](N)C(=O)N1Cc2ccccc2C1` [L-allo-Ile-isoindoline], in the data set on AML cell lines [1], the “sensitivity of the Val-boroPro-sensitive AML cell lines to the compound” value is reported as “sensitive”. The “sensitivity of caspase-1 knockout cells” value in [2] is given as “resistant”.

Regarding `N#C[C@@H]1CCCN1C(=O)CNC12CC3CC(CC(O)(C3)C1)C2` [vildagliptin], the “anti-AML cytotoxicity on its own” value with AML cell lines [3] is on record as “did not exhibit any anti-AML cytotoxicity”.

In the case of `CC(C)[C@H](N)C(=O)N1CCC[C@H]1B(O)O` [Val-boroPro], the “reduction in cell viability” value in the data set with AML cell lines [1] (KG1, THP-1 and NOMO-1) is recorded as 40–65%; with AML cell lines [1] (MV4;11, OCI-AML2, SET-2, RS4;11 and MOLM-13), more than 80%. For the same molecule, the IC50 in the data set with AML cell lines [1] (Homo sapiens, read-out: IC50 values in sensitive AML cell lines) was 6 to 206 nM. For the same molecule, the “time in which cells died” value in the data set on AML cell lines [1] (MV4;11 and OCI-AML2 cells) was in the range of 1 to 2 days. Besides, the “compound treatment required to achieve maximal cell killing” value with AML cell lines [1] (THP-1 and NOMO-1 cells) was 5 days. The “cell death after 5 days of treatment” value with HEK 293T cells and with K562 cells was “no cell death” each time. For the same molecule, in data set [4], the “effects on peripheral blood counts or body weight” value is “no significant effects”. For the same molecule, in data set [5], the “sensitivity of CARD8−/− cells (GSDMD cleavage, cell death)” value was “completely resistant”. For the same molecule, in data set [6], the “weight loss associated with leukemia progression” value is listed as “slowed weight loss”. Further, the “maximum tolerated dose in humans” value in data set [7] is “without reaching a maximum tolerated dose”. Further, the “serum concentrations reached in humans” value in [7] is given as more than 100 nM. Besides, the “levels of a number of cytokines, including G-CSF” value in the data set on G-CSF is on record as “elevated”. For the same molecule, the “activity against non-AML cell lines tested” value in the data set on non-AML cell lines is recorded as “no activity”. Moreover, the “cell death in primary B-ALL” value with primary B-ALL is reported as “sensitive”. In addition, the “sensitivity of caspase-1 knockout cells” value in [2] is listed as “resistant”. Moreover, the “cell death in primary T-ALL samples” value with primary T-ALL samples is given as “completely resistant”. Further, in “Tolerability in MV4”, the “effects on peripheral blood cell counts, serum chemistry, body weight” value is listed as “no significant effects”. Further, the “serum protein levels of several cytokines, including G-CSF and Cxcl1” value with G-CSF and Cxcl1 was “increases”. The “efficacy against CASP1−/− MV4;11 cells in vivo (bioluminescence, survival)” value in data set [8] is “absolutely no efficacy; also recorded: not statistically different”. The “median extension in survival” value in the data set with MV4;11 leukemia cells is 24.5 days. Further, the “cell death in primary CD34+ human cord blood cells” value in data set [9] is given as “sensitive”. Besides, in [10], the “pyroptosis in NLRP1−/− cells” value is reported as “induced pyroptosis”. Also, the “cell death in primary AML samples” value with primary AML cells is recorded as “sensitive”. In data set [11], the “cytotoxicity in CARD8-expressing HEK 293T cells” value is “sensitive”. Also, in the data set with sensitive AML cell lines, the “cleavage of gasdermin D (GSDMD), not PARP” value is “induced cleavage”.

`N[C@@H](CC(=O)N1CCn2c(nnc2C(F)(F)F)C1)Cc1cc(F)c(F)cc1F` [sitagliptin]: the “sensitivity of the Val-boroPro-sensitive AML cell lines to the compound” value in the data set with AML cell lines [1] is given as “not sensitive”.

The IC50 is the point on the concentration scale where inhibition reaches its midpoint.
